Reference: ChEMBL document CHEMBL4765333, “Novel NO-releasing scopoletin derivatives induce cell death via mitochondrial apoptosis pathway and cell cycle arrest” (Eur J Med Chem, 2020)
Activity calls are given as the source filed them. The calls are words filed in the database; no cut-off is given here.

Key:
[1] = test system: A549; assay: Anticancer activity against human A549 cells assessed as inhibition of cell proliferation measured after 48 hrs by MTT assay; format: functional, cell-based; details: A549, 48 h
Procedure, shortened: (§1)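 Cells seeded at ~5,000/well, grown 24 h to partial monolayer, then exposed 48 h at 37°C, 5% CO2 to 0.5, 1, 2, 4, 10 and 20 µM (DMSO ≤0.1%). MTT final 0.5 mg/ml for 4 h, formazan dissolved in DMSO, A570. Survival expressed as % of untreated control; IC50 from dose-response curves; three independent experiments.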

[2] = test system: L02; assay: Cytotoxicity against human L02 cells assessed as reduction in cell viability measured after 48 hrs by MTT assay; format: cell-based; details: L02, 48 h
Procedure, shortened: as §1, with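 “experiments. MDA-MB-231, MCF-7, HepG2 in DMEM; A549 and LO-2 in RPMI-1640; 10% FBS.” for “experiments.”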

[3] = test system: MDA-MB-231; assay: Induction of apoptosis in human MDA-MB-231 cells after 24 hrs by Hoechst33342 staining based fluorescence inverted microscopic analysis; format: functional, cell-based; details: dose 0.5-1.5 µM
Procedure, shortened: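 MDA-MB-231 cells (5×10^4/well) attached 24 h, then treated 24 h with 0.5, 1 or 1.5 µM (DMSO vehicle control). Stained with Hoechst 33342 at 10 µg/ml for 5 min at 37°C in the dark, washed with PBS, and examined by inverted fluorescence microscopy for apoptotic nuclear morphology.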

[4] = test system: MDA-MB-231; assay: Induction of apoptosis in human MDA-MB-231 cells assessed as late apoptotic cells at 1 uM after 24 hrs by Annexin V/propidium iodide based flow cytometric analysis (reference value: 0.038%); format: functional
Procedure, shortened: (§2)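 MDA-MB-231 cells (2×10^5/well) attached 24 h, then treated 24 h with 1, 1.5, 2 or 3 µM, DMSO as control. Cells harvested, PBS-washed, resuspended in binding buffer, stained with Annexin V and PI for 30 min at 37°C in the dark, and analysed by flow cytometry for quadrant percentages; three experiments.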

[5] = test system: MDA-MB-231; assay: Induction of apoptosis in human MDA-MB-231 cells assessed as necrotic cells at 1.5 uM after 24 hrs by Annexin V/propidium iodide based flow cytometric analysis (reference value: 0.019%); format: functional; procedure, shortened: as §2
[6] = test system: MDA-MB-231; assay: Induction of apoptosis in human MDA-MB-231 cells assessed as late apoptotic cells at 1.5 uM after 24 hrs by Annexin V/propidium iodide based flow cytometric analysis (reference value: 0.038%); format: functional; procedure, shortened: as §2
[7] = test system: MDA-MB-231; assay: Induction of apoptosis in human MDA-MB-231 cells assessed as viable cells at 2 uM after 24 hrs by Annexin V/propidium iodide based flow cytometric analysis (reference value: 99%); format: functional; details: read-out: Activity; procedure, shortened: as §2
[8] = test system: MDA-MB-231; assay: Induction of apoptosis in human MDA-MB-231 cells assessed as early apoptotic cells at 2 uM after 24 hrs by Annexin V/propidium iodide based flow cytometric analysis (reference value: 0.94%); format: functional; procedure, shortened: as §2
[9] = test system: MDA-MB-231; assay: Induction of apoptosis in human MDA-MB-231 cells assessed as necrotic cells at 3 uM after 24 hrs by Annexin V/propidium iodide based flow cytometric analysis (reference value: 0.019%); format: functional; procedure, shortened: as §2
[10] = test system: MDA-MB-231; assay: Induction of apoptosis in human MDA-MB-231 cells assessed as late apoptotic cells at 3 uM after 24 hrs by Annexin V/propidium iodide based flow cytometric analysis (reference value: 0.038%); format: functional; procedure, shortened: as §2
[11] = test system: MDA-MB-231; assay: Induction of mitochondrial membrane potential depolarization in human MDA-MB-231 cells assessed as proportion of cells with depolarized MMP at 2 uM incubated for 18 hrs by JC-1 staining based flow cytometry (reference value: 0.72%); format: functional
[12] = Induction of intracellular reactive oxygen species generation in human MDA-MB-231 cells assessed as proportion of FL1-H negative cells at 1 uM measured after 24 hrs by DCFH-DA staining based flow cytometry analysis (reference value: 52.2%); format: functional, MDA-MB-23
[13] = test system: MDA-MB-231; assay: Induction of intracellular reactive oxygen species generation in human MDA-MB-231 cells at 2 uM measured after 24 hrs by DCFH-DA staining based flow cytometry analysis relative to control; format: functional
Procedure, shortened: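 MDA-MB-231 cells at 2×10^5 cells/well, grown 24 h, exposed 24 h to compound (1, 1.5, 2 µM) or DMSO control. Cells then took up DCFH-DA for 30 min at 37°C in the dark, were PBS-washed, resuspended in serum-free medium and analysed by flow cytometry. Relative DCF level vs control; mean ± SD, n = 3.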

[14] = test system: MDA-MB-231; assay: Induction of apoptosis in human MDA-MB-231 cells assessed as downregulation of Bcl-2 expression at 1.5 to 6 uM measured after 8 hrs by Western blot analysis; format: functional, cell-based; details: dose 1.5-6 µM
Procedure, shortened: (§3)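 MDA-MB-231 cells (8×10^5 per 60 mm dish) attached 24 h, then exposed 8 h to 1.5, 3 or 6 µM, DMSO as control. Lysates quantified by BCA; 30 µg protein run on 4–20% SDS-PAGE, transferred to PVDF, probed for Bcl-2, Bax, Bad, cleaved caspase-9, cleaved caspase-3 and PARP, with ECL detection. Densitometric relative levels; three experiments.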

[15] = test system: MDA-MB-231; assay: Induction of apoptosis in human MDA-MB-231 cells assessed as up-regulation of Bax expression at 1.5 to 6 uM measured after 8 hrs by Western blot analysis; format: functional, cell-based; details: dose 1.5-6 µM; procedure, shortened: as §3
[16] = test system: MDA-MB-231; assay: Induction of apoptosis in human MDA-MB-231 cells assessed as increase in cleaved PARP protein expression incubated for 8 hrs by Western blot analysis; format: functional, cell-based; details: dose 1.5-6 µM; procedure, shortened: as §3
[17] = test system: MDA-MB-231; assay: Induction of cell cycle arrest in human MDA-MB-231 cells assessed as accumulation at G2/M phase at 1.5 uM measured after 24 hrs by propidium iodide staining based flow cytometric method (reference value: 18.55%); format: functional
[18] = test system: MDA-MB-231; assay: Induction of cell cycle arrest in human MDA-MB-231 cells assessed as accumulation at G0/G1 phase at 2 uM measured after 24 hrs by propidium iodide staining based flow cytometric method (reference value: 45.71%); format: functional
[19] = Induction of intracellular reactive oxygen species generation in human MDA-MB-231 cells assessed as proportion of FL1-H negative cells at 1.5 uM measured after 24 hrs by DCFH-DA staining based flow cytometry analysis (reference value: 52.2%); format: functional, MDA-MB-23
[20] = (§4) Induction of intracellular reactive oxygen species generation in human MDA-MB-231 cells assessed as proportion of FL1-H negative cells at 2 uM measured after 24 hrs by DCFH-DA staining based flow cytometry analysis (reference value: 52.2%); format: functional, MDA-MB-23
[21] = as §4, with “uM pretreated with ROS scavenger, NAC for 2 hrs prior to incubation with compound and” for “uM”; format: functional, MDA-MB-23
[22] = Induction of intracellular reactive oxygen species generation in human MDA-MB-231 cells assessed as proportion of FL1-H positive cells at 2 uM measured after 24 hrs by DCFH-DA staining based flow cytometry analysis (reference value: 47.8%); format: functional, MDA-MB-23

## COc1cc2cc(N)c(=O)oc2cc1OCCCOc1no[n+]([O-])c1S(=O)(=O)c1ccccc1
[1]
  IC50: 4.18 µM
[2]
  IC50: 9.16 µM
[3]
  Activity: Dose-dependent effect
[4]
  Activity: 8.17%
[5]
  Activity: 0.31%
[6]
  Activity: 13.2%
[7]
  viability at 2 µM: 71.1%
[8]
  Activity: 12.9%
[9]
  Activity: 0.31%
[10]
  Activity: 20.5%
[11]
  Activity: 31.5%
[12]
  Activity: 35%
[13]
  fold change (FC): 2.16
[14]
  Activity: Active
[15]
  Activity: Active
[16]
  Activity: Dose-dependent effect
[17]
  Activity: 30.11%
[18]
  Activity: 38.05%
[19]
  Activity: 17.3%
[20]
  Activity: 11.2%
[21]
  Activity: 49%
[22]
  Activity: 88.8%
